Results collected from several papers.
Protocols differ between the studies behind these lines.
Target: Inhibitor of nuclear factor kappa-B kinase subunit alpha (CHUK, Homo sapiens, UniProt O15111)
One construct used (O15111 1-745): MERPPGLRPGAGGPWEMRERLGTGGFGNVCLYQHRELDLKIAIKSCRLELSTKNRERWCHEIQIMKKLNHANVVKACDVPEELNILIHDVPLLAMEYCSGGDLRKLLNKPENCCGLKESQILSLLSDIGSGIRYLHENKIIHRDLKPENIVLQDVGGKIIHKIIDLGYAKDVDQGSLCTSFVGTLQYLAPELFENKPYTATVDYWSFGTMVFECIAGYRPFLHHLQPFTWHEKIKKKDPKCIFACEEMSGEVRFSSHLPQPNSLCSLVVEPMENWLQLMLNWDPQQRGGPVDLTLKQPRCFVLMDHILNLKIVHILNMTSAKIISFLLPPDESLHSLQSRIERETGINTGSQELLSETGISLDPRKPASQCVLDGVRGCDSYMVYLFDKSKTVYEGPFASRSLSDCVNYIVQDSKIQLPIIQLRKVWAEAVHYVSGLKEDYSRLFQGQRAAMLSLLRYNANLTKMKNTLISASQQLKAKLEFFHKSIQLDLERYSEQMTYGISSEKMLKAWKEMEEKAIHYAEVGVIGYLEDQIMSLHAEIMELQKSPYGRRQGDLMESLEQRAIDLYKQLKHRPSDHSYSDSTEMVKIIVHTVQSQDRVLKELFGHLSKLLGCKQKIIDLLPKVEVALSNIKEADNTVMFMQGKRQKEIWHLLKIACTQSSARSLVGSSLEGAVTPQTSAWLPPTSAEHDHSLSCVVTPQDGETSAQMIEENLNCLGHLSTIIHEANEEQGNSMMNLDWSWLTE

| SMILES | observed | mode | technique | concentration | quantity | result |
| --- | --- | --- | --- | --- | --- | --- |
| C=CC(=O)N1CCC([C@@H]2CCNc3c(C(N)=O)c(-c4ccc(Oc5ccccc5)cc4)nn32)CC1 | enzyme activity | inhibitor | – | 1 µM | inhibition | 0% |
| COc1ccc2oc(-c3ccc4nc(N)oc4c3)c/c(=N\c3ccccc3NC(=O)CCN)c2c1 | binding | – | – | 1 µM | remaining binding | 94% |
| COc1ccc2[nH]c3c4[nH]c5ccc(OC)cc5c4c4c(c3c2c1)C(=O)NC4=O | binding | – | – | 1 µM | remaining binding | 89% |
| C#Cc1cnc(Nc2ccnc(CO)c2)nc1Nc1ccccc1S(C)(=O)=NC#N (centres unmarked) | cell-free assay | – | – | 1 µM | remaining signal | 100% |
| N#Cc1ccc(NC(=O)Nc2ccccc2)cc1 | cell-free assay | – | competition with immobilised ligand | 25 µM | remaining binding | 85% |
| CCCCC(=O)Nc1ccc(-c2ccc3ncn(CCC)c(=O)c3c2)cn1 | binding | – | competition with immobilised ligand | 0.5 µM | remaining binding | 100% |
| C[C@H]1CC[C@H](n2c3cnccc3c3cnc(Nc4ccc5c(n4)CCN(C(=O)CO)C5)nc32)CC1 | cell-free assay | – | – | 1 µM | remaining signal | 76% |
| C=CC(=O)N1CCC[C@@H](n2nc(-c3ccc(Oc4ccccc4)cc3)c3c(N)ncnc32)C1 | enzyme activity | inhibitor | – | 1 µM | inhibition | 16% |
